# M1 antag = antagonists of rat M1 muscarinic receptor. Muscarinic acetylcholine receptor M1 (Rattus norvegicus), P08482. CHO-M1 cells, Fluo-4 calcium, ACh EC80 antagonist mode; active compounds read low. B-score at 10 µM. actives 3.4% (n = 64,000). AID 628, 2007;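 active means calcium fluorescence response, raw or row-and-column corrected B-score, differing from the plate sample mean either way at a set confidence level, mostly lower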
# M1 agonist = M1 muscarinic receptor agonists, primary screen, CHO-M1 cells, Fluo-4 calcium, agonist mode; AID 626, 2007; actives 3% (n = 64,000); Fluo-4 calcium fluorescence; active compounds read high; B-score at 10 µM;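 active means fluorescence rise, raw or as B-score row- and column-corrected plate score, outside the 99.7% band of its plate's samples, either direction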
# RORa activator = activators of orphan receptor RORA, primary screen, cell-based, luminescence; Nuclear receptor ROR-alpha (Homo sapiens), P35398; CHO-K1 Gal4-RORA LBD luciferase reporter; percent increase over mock-subtracted basal signal; activation, % at 10 µM; actives 1.5% (n = 65,000); AID 560, 2006;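 active means activation above the mean of all tested compounds plus 3 SD, cut at about 49% in these data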;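 further: 0% = DMSO-treated RORA cells and 100% = added signal equal to DMSO minus mock-transfected cells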
# Htt clearance = clearance of mutant huntingtin inclusions, primary screen, imaging, HeLa Exon1htt(103Q)mCFP, confocal imaging. actives 0.42% (n = 47,000). aggregate imaging; zero = plate's median compound well. inhibition, % at 1.5 µM;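 active means inhibition of aggregate fluorescence above about 70%, also judged a hit by eye on the cell image, limit read from the data, passing the limit was not always enough; inconclusive means no rule stated for this call; inactive means not judged a hit on image review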;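 further: cells exposed to compound for three days before fixation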
# D1 mod = D1 CRE-luciferase signal change, two-sided – cell-based, HEK293 D1, dopamine EC30, D1 allosteric modulator project, primary screen | dopamine EC30 potentiation; actives deviate in either direction | B-score at 10 µM | actives 5.9% (n = 58,000) | AID 641, 2007;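 active means luminescence count or its row- and column-corrected plate score outside the 99.7% band of the plate's sample wells, on either side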
# SF1 activator = activators of human SF-1, primary screen, cell-based, CHO-K1, Gal4-SF-1 LBD, luciferase luminescence; Steroidogenic factor 1 (Homo sapiens), Q13285; CHO-K1 Gal4-SF-1 LBD luciferase reporter; % increase over DMSO SF-1-specific signal; activation, % at 10 µM; actives 1.9% (n = 65,000); AID 522, 2006;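 active means activation above the mean activation of all tested compounds plus 3 SD, cut at about 50% in these data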
#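 Compound – one dose, 10 µM compound, 1% DMSO · Test system – transient Gal4-SF-1 LBD reporter, CHO-K1 · Input – 4,000 cells in each well · Read-out basis – percent activation relative to DMSO median and mock-transfected background · Replicates – single measurement per compound · Technique – steady-glow luciferase luminescence, read after 15 min reagent incubation · Timing – 20 h compound treatment, 37 °C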
# M1 agonist conf = rat M1 muscarinic receptor agonists, confirmation, CHO-M1 cells, Fluo-4 calcium, duplicate retest; actives 19% (n = 1,700); fluorescence change (max-min) at 10 µM; shares compounds with M1 agonist; Fluo-4 calcium fluorescence, agonist mode; actives lie on both sides;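 active means fluorescence change differs from the solvent-only DMSO control mean at a set confidence level in both duplicate runs; inconclusive means differs from solvent-only control mean in just one of two runs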;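 further: an EC20 dose of acetylcholine follows compound addition during the same imaging run; raw fluorescence intensity difference in instrument units with no normalization to controls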
# M4 ag counter = agonist activity at rat M4 receptor, confirmation, counter-screen for M1 allosteric modulator project, cell-based, agonist mode; shares compounds with M1 agonist; CHO M4/Gqi5 cells, Fluo-4 calcium fluorescence; actives lie on both sides; fluorescence change (max-min) at 10 µM; actives 9% (n = 1,700);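 active means fluorescence change differing from the plate's solvent-only control wells at 99.7% confidence in both duplicates, whether higher or lower; inconclusive means differs from solvent controls in only one of two duplicates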
# Target sequence (P08485 whole entry, looked up): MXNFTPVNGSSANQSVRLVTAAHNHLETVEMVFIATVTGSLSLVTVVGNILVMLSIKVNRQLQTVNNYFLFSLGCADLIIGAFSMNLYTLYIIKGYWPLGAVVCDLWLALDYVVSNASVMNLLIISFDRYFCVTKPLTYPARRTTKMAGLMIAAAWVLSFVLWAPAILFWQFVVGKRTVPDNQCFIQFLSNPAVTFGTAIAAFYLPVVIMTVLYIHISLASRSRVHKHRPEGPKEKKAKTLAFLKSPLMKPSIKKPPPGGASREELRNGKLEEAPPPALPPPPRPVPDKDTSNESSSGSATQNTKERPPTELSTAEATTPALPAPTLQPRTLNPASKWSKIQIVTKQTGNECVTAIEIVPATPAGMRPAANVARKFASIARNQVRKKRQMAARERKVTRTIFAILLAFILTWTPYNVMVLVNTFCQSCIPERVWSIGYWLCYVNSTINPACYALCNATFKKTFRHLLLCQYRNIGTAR
# * marks the source's active call; other numbers are inactive results; ? = inconclusive; · = no result shown. A selection: hits, their analogues and other compounds. The true share with any hit is near 11%.
SMILES,M1 antag,M1 agonist,RORa activator,Htt clearance,D1 mod,SF1 activator,M1 agonist conf,M4 ag counter
CCCNC(=O)CCC(=O)Nc1ncc(-c2ccc(C)cc2)n1C,-0.04,0.0042,-1,4,-0.23,10,·,·
O=C(Cc1ccccc1[N+](=O)[O-])NCc1ccccc1Cl,·,·,·,-37,·,·,·,·
CCN1C=CC2=C(C#N)C(N)C(C#N)(C#N)C(c3ccccc3C(F)(F)F)C2C1 (centres undefined),·,·,·,-98,·,·,·,·
N#CC1=C(O)C(c2ccccc2)n2c1nc(=O)c1ccccc12 (centres undefined),-0.13,0.29,7,18,0.73,8,·,·
COc1ccc(Cn2nc(C)n(N(C)c3ncc(C(F)(F)F)cc3Cl)c2=O)cc1,·,·,·,-75,·,·,·,·
CN1CCN(c2ncnc3c2cnn3-c2ccc(Cl)cc2)CC1,-1.1,2.9*,-22,·,-6.2*,-2,?,-53
Cc1cc(C)n(-c2nc(NCC3CCCO3)c3c4c(sc3n2)COC(C)(C)C4)n1 (centres undefined),-0.99,3.4*,19,·,1.2,-7,-18,-17
N#Cc1sc2nc(-c3ccccc3)cc(-c3ccco3)c2c1N,0.78,15*,5,38,2.3,-15,24,-11
CCNS(=O)(=O)c1ccc(C)c(-n2cnnn2)c1C,·,·,·,15,·,·,·,·
CCc1ccc(-c2nc(CN3CCCC(C(=O)O)C3)c(C)o2)cc1 (centres undefined),-0.42,-0.67,-7,-29,-0.054,-3,·,·
COc1ccc(C2C3=C(CC(C)(C)CC3=O)Nc3c2c(=O)[nH]c(=O)n3Cc2ccccc2)cc1 (centres undefined),0.24,2.7*,-10,·,-1.7,-6,7.1,-35
Cc1cc(C)nc(Sc2c(C)nn(-c3ccccc3)c2C)n1,-1.8,0.38,6,·,0.14,-9,·,·
O=C(CSc1nnnn1-c1cccc2c1CCCC2)NC1CCCC1,·,·,·,12,·,·,·,·
O=C(CN1CCN(C2CCCCC2)CC1)NCCC1=CCCCC1,-0.37,13*,-14,·,0.35,-15,94*,-46
CCOC(=O)Cn1c2ccc(OC)cc2c2nc3ccccc3nc21,-0.2,19*,10,·,0.03,-1,-10,-21
CCOC(=O)N1CCC(n2c(SCC(=O)NCc3ccccc3)nc3ccccc3c2=O)CC1,-1,3.6*,-4,40,·,-8,-6.3,-11
CCN=C(NCC)SC1CC(=O)N(c2cccc(OCC)c2)C1=O (centres undefined),-2.6*,14*,-6,-28,-0.91,-3,-3.6,-22
CCCCc1nc(N2CCOCC2)c(C#N)c2c1COC(C)(C)C2,0.066,4.5*,-3,0,·,-6,?,-28
COc1cc2c(=O)nc3n(c2cc1OC)C(c1ccccc1)N=C(N)N3 (centres undefined),-1.2,2.4*,11,·,0.38,13,-17,-38
COc1cccc(C2C=C(c3ccc(Br)s3)Nc3ncnn32)c1OC (centres undefined),-0.96,18*,5,·,-0.68,-1,170*,156*
O=C(c1ccc2ccccc2n1)N1CCN(c2ccccc2O)CC1,·,·,·,16,·,·,·,·
Cc1cccc(C(=O)Nc2ccccc2SCC2CSc3nc4ccccc4c(=O)n32)c1 (centres undefined),·,·,·,-8,·,·,·,·
Cc1nnc(N2C(=O)c3oc4ccccc4c(=O)c3C2c2ccco2)s1 (centres undefined),-0.25,3*,-4,·,-0.79,-7,?,-44
CCOC(=O)C1(C(F)(F)F)N=C(c2cccnc2)OC(N2CCOCC2)=N1 (centres undefined),0.83,0.45,9,·,0.091,-7,·,·
CC(=O)c1c(C)[nH]c(C(=O)OCC(=O)NCCc2ccc(F)cc2)c1C,-1,1.1,-2,·,-1.6,-3,·,·
N#Cc1c(NCCO)nc(NCc2ccccc2)c2c1CCN(Cc1ccccc1)C2,-1.3,3.3*,-4,·,·,11,-3.8,-4.3
Cc1cc(OCc2nnc(SCC(=O)OC3CCCCC3)o2)ccc1Cl,0.13,4.6*,-3,·,0.19,-14,?,?
Clc1ccc(OCCN2CCN(c3ncnc4sccc34)CC2)cc1,-3.3*,4.5*,-81,·,-2.9,-90,15,-21
COc1ccccc1CNC(=O)N[C@@H](Cc1ccccc1)C(=O)O,0.34,0.91,0,·,-0.78,-5,·,·

# Screening results deposited in PubChem BioAssay by several laboratories.
